30 molecules from ChEMBL document CHEMBL1153367, “Synthesis and evaluation of lysine derived sulfamides as histone deacetylase inhibitors” (Bioorg Med Chem Lett, 2009) can be followed below.

For data set [1], the target named is Histone deacetylase 1 (Homo sapiens, UniProt Q13547). Briefly: Inhibition of human recombinant FLAG-tagged HDAC1 expressed in baculovirus. The essentials:
(§1)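 Enzyme preincubated with inhibitor 10 min at ambient temperature in 25 mM Hepes pH 8.0, 137 mM NaCl, 1 mM MgCl₂, 2.7 mM KCl. Coumarin-labeled acetyl-lysine substrate then added, incubated at 37 °C. Quenched with trypsin (1 mg/mL final) and TSA (1 μM final). Fluorescence read; IC50 from dose–response curves. Values are means of at least two experiments.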

The target of data set [2] is T1, Protein deacetylase HDAC6 (Homo sapiens, UniProt Q9UBN7).
T1 sequence (Q9UBN7 whole entry): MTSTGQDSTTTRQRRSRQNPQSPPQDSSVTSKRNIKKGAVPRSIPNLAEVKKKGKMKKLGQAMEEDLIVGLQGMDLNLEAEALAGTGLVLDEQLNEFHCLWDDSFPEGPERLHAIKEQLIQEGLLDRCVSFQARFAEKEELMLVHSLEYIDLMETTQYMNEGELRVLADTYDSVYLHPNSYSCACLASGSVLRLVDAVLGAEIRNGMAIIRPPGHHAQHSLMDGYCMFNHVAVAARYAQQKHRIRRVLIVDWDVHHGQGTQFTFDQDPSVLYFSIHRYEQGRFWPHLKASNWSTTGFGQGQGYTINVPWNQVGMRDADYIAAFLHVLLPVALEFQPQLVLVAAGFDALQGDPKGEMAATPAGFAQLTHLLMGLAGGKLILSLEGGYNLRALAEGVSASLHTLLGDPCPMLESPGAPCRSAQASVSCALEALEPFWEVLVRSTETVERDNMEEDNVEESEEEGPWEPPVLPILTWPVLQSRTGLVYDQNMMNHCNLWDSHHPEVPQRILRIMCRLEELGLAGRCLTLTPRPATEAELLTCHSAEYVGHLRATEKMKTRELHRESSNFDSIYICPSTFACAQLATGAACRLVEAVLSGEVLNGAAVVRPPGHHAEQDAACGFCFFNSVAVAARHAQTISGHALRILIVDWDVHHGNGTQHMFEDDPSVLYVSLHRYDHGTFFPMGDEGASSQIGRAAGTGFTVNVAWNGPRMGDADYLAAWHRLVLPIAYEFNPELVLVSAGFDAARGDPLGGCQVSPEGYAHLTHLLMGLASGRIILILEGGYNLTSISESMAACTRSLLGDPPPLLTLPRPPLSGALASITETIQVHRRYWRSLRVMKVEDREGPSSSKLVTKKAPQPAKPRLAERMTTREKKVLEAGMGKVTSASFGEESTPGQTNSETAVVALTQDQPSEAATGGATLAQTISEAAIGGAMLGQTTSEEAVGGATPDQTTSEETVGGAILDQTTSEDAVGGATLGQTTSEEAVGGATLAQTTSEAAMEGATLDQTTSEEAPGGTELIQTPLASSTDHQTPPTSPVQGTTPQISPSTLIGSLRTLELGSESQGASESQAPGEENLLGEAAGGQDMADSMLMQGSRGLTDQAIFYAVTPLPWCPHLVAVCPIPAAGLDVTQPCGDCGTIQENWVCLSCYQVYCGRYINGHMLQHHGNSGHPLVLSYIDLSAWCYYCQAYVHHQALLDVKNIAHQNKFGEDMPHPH
The experiment in a line: Inhibition of human recombinant His-tagged HDAC6 expressed in baculovirus. The essentials: as §1

Data set [3] addresses Histone deacetylase. Briefly: Inhibition of HDAC in HEK293T cells by whole cell assay. The class given is cell-based, Homo sapiens. The conditions noted are these: hek-293t. The essentials:
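Cultured 293T cells exposed to inhibitors for 16 h, then given the membrane-permeable substrate Boc-Ac-Lys-AMC for 90 min at 37 °C. Quenched with trypsin (1 mg/mL final) and TSA, then lysed in 1% NP-40. Fluorescence read at Ex 360/Em 470 nm; IC50 reported. Values are means of at least two experiments.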

A short description of data set [4]: Clearance in iv dosed rat. The class given is ADME, organism-based. The conditions noted are these: in vivo.
Data set [5] is described as follows: Volume of distribution at steady state in rat. The class given is ADME, organism-based. The conditions noted are these: in vivo, read-out: Vdss.
The nature of data set [6]: Half life in rat. The class given is ADME, organism-based. As to conditions: in vivo.
A short description of data set [7]: Oral bioavailability in rat. The conditions noted are these: in vivo. The class given is ADME, organism-based.
For data set [8], the species on record is Homo sapiens. Briefly: Selectivity for ratio of IC50 for human recombinant HDAC1 to IC50 for human recombinant HDAC6. The method in brief: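 HDAC1 and HDAC6 were each preincubated with compound for 10 min at ambient temperature in 25 mM Hepes pH 8.0, 137 mM NaCl, 1 mM MgCl2, 2.7 mM KCl. A coumarin-labeled acetyl-lysine substrate was then added at 37 °C. Reactions were quenched with trypsin (1 mg/mL final) plus TSA, and fluorescence was read. IC50s came from dose-response curves, as means of at least two experiments. The ratio is HDAC1 IC50 over HDAC6 IC50.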

Data set [9] can be described thus: Metabolic stability in rat plasma assessed as compound remaining after 1 hr. Format: ADME, cell-free. As to conditions: read-out: Activity. The essentials:
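Compound kept in rat plasma at 37 °C for 1 h; percentage of intact compound remaining was measured.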

For data set [10], the target named is Histone deacetylase. The experiment in a line: Inhibition of HDAC in T24 cells assessed as histone H3 acetylation. The conditions noted are these: Homo sapiens.
Data set [11] addresses Histone deacetylase. The experiment in a line: Inhibition of HDAC in T24 cells assessed as alpha-tubulin acetylation. The conditions noted are these: Homo sapiens.

Sequence of Histone deacetylase 1 (Q13547 whole entry): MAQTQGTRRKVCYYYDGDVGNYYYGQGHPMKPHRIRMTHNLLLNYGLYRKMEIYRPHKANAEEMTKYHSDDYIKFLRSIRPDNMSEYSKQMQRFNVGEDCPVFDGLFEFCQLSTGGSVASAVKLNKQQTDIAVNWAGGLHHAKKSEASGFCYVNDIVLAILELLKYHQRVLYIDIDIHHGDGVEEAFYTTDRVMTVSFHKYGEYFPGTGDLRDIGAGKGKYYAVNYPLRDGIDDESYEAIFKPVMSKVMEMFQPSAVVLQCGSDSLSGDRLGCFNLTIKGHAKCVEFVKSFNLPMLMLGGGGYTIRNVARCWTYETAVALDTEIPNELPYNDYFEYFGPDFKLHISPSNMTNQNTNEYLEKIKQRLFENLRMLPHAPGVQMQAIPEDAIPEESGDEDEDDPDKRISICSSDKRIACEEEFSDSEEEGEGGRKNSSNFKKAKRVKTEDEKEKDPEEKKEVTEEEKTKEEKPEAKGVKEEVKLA

By IC50 is commonly meant the concentration that inhibits the measured activity by half. In the case of `NS(=O)(=O)NCCCC[C@H](NC(=O)OCc1ccccc1)c1nnc(-c2ccccc2)o1`, the half-maximal inhibitory concentration (IC50) was determined as 3200 nM in [1], 1800 nM in [2] and 9900 nM in data set [3].
For `N[C@@H](CCCCNS(N)(=O)=O)C(=O)Nc1nc(-c2ccccc2)cs1`, in that order: above 10000 nM, 1100 nM and above 50000 nM.
For `COc1ccc(-c2csc(NC(=O)[C@H](CCCCNS(N)(=O)=O)NC(=O)OCc3ccccc3)n2)cc1`, in that order: 120 nM, 200 nM and 530 nM.
For `NS(=O)(=O)NCCCC[C@H](NC(=O)OCc1ccccc1)c1nc2ccccc2[nH]1` the same measures were 2900 nM, 100 nM and 9500 nM.
For the molecule `NS(=O)(=O)NCCCC[C@H](NC(=O)NCc1ccc(F)cc1)C(=O)Nc1nc(-c2ccccc2)cs1`, the figures for the IC50 in data set [1], in data set [2] and in [3] were 350 nM, 370 nM and 29000 nM, respectively.
Take `CC(C)c1ccc(-c2csc(NC(=O)[C@H](CCCCNS(N)(=O)=O)NC(=O)OCc3ccccc3)n2)cc1`: the 50% inhibitory concentration (IC50) came to 520 nM in data set [1], 1400 nM in [2] and 3200 nM in [3].
For `NS(=O)(=O)NCCCC[C@H](NC(=O)Nc1ccccc1)C(=O)Nc1nc(-c2ccccc2)cs1`, the concentration for half-maximal inhibition (IC50) in [1] is 2300 nM; in data set [2] it was 560 nM; in [3], above 50000 nM.
`NS(=O)(=O)NCCCC[C@H](NC(=O)OCc1cccnc1)C(=O)Nc1nc(-c2ccccc2)cs1`: the IC50 in [1] is 1500 nM; in data set [2] it was 600 nM; in [3] it was 18000 nM.
`NS(=O)(=O)NCCCC[C@H](NC(=O)OCc1ccccc1)c1c[nH]c(-c2ccccc2)n1`: the half-maximal inhibitory concentration (IC50) in [1] is 290 nM; in [2] it was 410 nM; in [3] it was 2200 nM.
For `CCOC(=O)c1csc(NC(=O)[C@H](CCCCNS(N)(=O)=O)NC(=O)OCc2ccccc2)n1`, in that order: above 10000 nM, 580 nM and above 50000 nM.
As for `NS(=O)(=O)NCCCC[C@H](NC(=O)OCc1ccccc1)c1nc(-c2ccccc2)cs1`, the IC50 in [1] stood at 4900 nM; in data set [2] it was 1200 nM; in data set [3] it was 12000 nM.
For `COc1cccc(-c2csc(NC(=O)[C@H](CCCCNS(N)(=O)=O)NC(=O)OCc3ccccc3)n2)c1`, the 50% inhibitory concentration (IC50) in data set [1] was 460 nM; in [2] it was 420 nM; in [3] it was 3200 nM.
Turning to `COc1ccc2[nH]c(C)c(CC(=O)N[C@@H](CCCCNS(N)(=O)=O)C(=O)Nc3nc(-c4ccccc4)cs3)c2c1`, the IC50 in data set [1] worked out at 64 nM; in [2] it was 1200 nM; in data set [3], 590 nM.
For `CCOC(=O)N[C@@H](CCCCNS(N)(=O)=O)C(=O)Nc1nc(-c2ccccc2)cs1`, in that order: 2500 nM, 200 nM and 17000 nM.
Turning to `NS(=O)(=O)NCCCC[C@H](NC(=O)Cc1ccccc1)C(=O)Nc1nc(-c2ccccc2)cs1`, the values for the IC50 in data set [1], in data set [2] and in data set [3] were 700 nM, 150 nM and 6100 nM, respectively.
With `NS(=O)(=O)NCCCC[C@H](NC(=O)OCc1cccc(Cl)c1)C(=O)Nc1nc(-c2ccccc2)cs1`, the 50% inhibitory concentration (IC50) stood at 350 nM in data set [1], 280 nM in data set [2] and 3600 nM in data set [3].
Consider `NS(=O)(=O)NCCCC[C@H](NC(=O)OCc1ccccc1)C(=O)Nc1nc2ccccc2s1`, for which the results for the IC50 in data set [1], in [2] and in [3] were 4500 nM, 190 nM and 19000 nM, respectively.
In general, clearance refers to the rate of elimination divided by the concentration. A lower clearance goes with a low capacity for elimination. In general, half-life refers to how long it takes for the measured level to halve. By bioavailability is commonly meant dose-corrected exposure relative to a reference, in per cent. For `CN(C)CCOc1ccc(-c2nc([C@H](CCCCNS(N)(=O)=O)NC(=O)OCc3ccccc3)cs2)cc1`, the 50% inhibitory concentration (IC50) in [1] is 390 nM; in data set [2] it was 890 nM; in [3] it was 180 nM. The clearance in data set [4] is 38.3 mL/min/kg. Besides, in [5], the Vd turned out to be 0.78 L/kg. For the same molecule, the half-life in [6] is 96 min. In [7], this molecule gave a bioavailability of 0.5%.
For the molecule `NS(=O)(=O)NCCCC[C@H](NC(=O)OCc1ccccc1)C(=O)Nc1nc(-c2ccc(Cl)cc2)cs1`, the half-maximal inhibitory concentration (IC50) was 150 nM in data set [1], 250 nM in [2] and 4900 nM in data set [3].
For `NS(=O)(=O)NCCCC[C@H](NC(=O)OCc1ccccc1)C(=O)Nc1nccs1`, in that order: above 10000 nM, 4100 nM and above 50000 nM.
Regarding `CC(C)(C)c1csc(NC(=O)[C@H](CCCCNS(N)(=O)=O)NC(=O)OCc2ccccc2)n1`, the half-inhibitory concentration (IC50) is 3600 nM in data set [1], 840 nM in data set [2] and 9100 nM in data set [3].
For `Cn1nc([C@H](CCCCNS(N)(=O)=O)NC(=O)OCc2ccccc2)nc1-c1ccccc1`, in that order: 4300 nM, 2000 nM and above 50000 nM.
Take `NS(=O)(=O)NCCCC[C@H](NC(=O)OCc1ccccc1)c1csc(-c2ccccc2)n1`: the IC50 in [1] came out at 790 nM; in data set [2], 400 nM; in data set [3] it was 5800 nM. Also, the Ratio IC50 in [8] was found to be 2.
A word on the EC50: it is the concentration giving half of the maximal effect. In data set [3], `NS(=O)(=O)NCCCC[C@H](NC(=O)OCc1ccccc1)C(=O)Nc1nc(-c2ccccc2)cs1` gave an IC50 of 2300 nM. The remaining at 1 h in [9] came to 3%. In data set [4], this molecule gave a clearance of 41.7 mL/min/kg. Besides, in data set [5], the Vd turned out to be 0.02 L/kg. This molecule gave a half-life in data set [6] of 1.5 min. This molecule yielded a bioavailability in [7] of 4.9%. Also, the values for the EC50 in data set [10] and in [11] were 700 nM and 600 nM, respectively.
Consider `NS(=O)(=O)NCCCC[C@H](NC(=O)OCc1ccccc1)C(=O)Nc1nc(-c2ccccc2)c(-c2ccccc2)s1`, for which the 50% inhibitory concentration (IC50) turned out to be 850 nM in data set [1], 450 nM in [2] and 7200 nM in [3].
Take `COc1ccc(-c2nc([C@H](CCCCNS(N)(=O)=O)NC(=O)OCc3ccccc3)cs2)cc1`: the concentration for half-maximal inhibition (IC50) in [1] is 500 nM; in [2] it was 480 nM.
In the case of `NS(=O)(=O)NCCCC[C@H](NS(=O)(=O)Cc1ccccc1)C(=O)Nc1nc(-c2ccccc2)cs1`, the IC50 in data set [1] was 1400 nM; in data set [2], 520 nM; in data set [3] it was 38000 nM.
For `NS(=O)(=O)NCCCC[C@H](NC(=O)OCc1ccccc1)c1nc(-c2ccc(F)cc2)no1` the same measures were above 10000 nM, 1700 nM and above 50000 nM.
`NS(=O)(=O)NCCCC[C@H](NC(=O)OCc1ccc(Cl)cc1)C(=O)Nc1nc(-c2ccccc2)cs1`: the IC50 was determined as 570 nM in data set [1], 530 nM in [2] and 6800 nM in data set [3].
For `NS(=O)(=O)NCCCC[C@H](NC(=O)OCc1ccccc1)c1n[nH]c(-c2ccccc2)n1`, in that order: 2400 nM, 320 nM and 6400 nM.
